What was measured:
Balamuthia mandrillaris [1] = experiment: Antimicrobial activity against Balamuthia mandrillaris ATCC 50209 infected in HBMEC assessed as inhibition of encystment at 5 ug/mL after 7 days; assay type: functional; details: ATCC 50209, 168 h
Summary of the method: (§1)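 Trophozoites (>95%) held at 2 × 10^5/ml in RPMI 1640 with drug at 37°C for 48 h. SDS (0.5% final) lyses the remaining trophozoites, and a hemocytometer count is taken before and after SDS. % encystment = post-SDS/pre-SDS × 100, and percent inhibition is calculated from it; mean ± SE. For viability, cysts made before SDS were placed on HBMEC monolayers for up to 7 days and watched for trophozoite emergence.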

Balamuthia mandrillaris [2] = experiment: Antimicrobial activity against Balamuthia mandrillaris ATCC 50209 infected in HBMEC assessed as inhibition of amoeba-induced cytopathogenicity at 5 ug/mL after 24 hrs by LDH release assay; assay type: functional; details: ATCC 50209, 24 h
Summary of the method: (§2)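 B. mandrillaris ATCC 50209 (grown on host-cell feeder layers) pretreated with drug for 45 min in serum-free medium, then added at 10^5 amoebae/well, with inhibitor still present, to primary HBMEC monolayers (RPMI 1640, 10% FBS, 10% NuSerum). Incubation at 37°C, 5% CO2, up to 24 h. Cytotoxicity read as LDH release into supernatant. Percent inhibition is relative to amoebae alone; mean ± SE.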

Balamuthia mandrillaris [3] = experiment: Antimicrobial activity against Balamuthia mandrillaris ATCC 50209 infected in HBMEC assessed as inhibition of amoeba-induced cytopathogenicity at 10 ug/mL after 24 hrs by LDH release assay; assay type: functional; details: ATCC 50209, 24 h; summary of the method: as §2
Balamuthia mandrillaris [4] = experiment: Antimicrobial activity against Balamuthia mandrillaris ATCC 50209 infected in HBMEC assessed as inhibition of encystment at 10 ug/mL after 7 days; assay type: functional; details: ATCC 50209, 168 h; summary of the method: as §1
Balamuthia mandrillaris [5] = experiment: Antimicrobial activity against Balamuthia mandrillaris ATCC 50209 infected in HBMEC assessed as inhibition of encystment at 200 uM after 7 days; assay type: functional; details: ATCC 50209, 168 h; summary of the method: as §1
Balamuthia mandrillaris [6] = experiment: Antimicrobial activity against Balamuthia mandrillaris ATCC 50209 infected in HBMEC assessed as inhibition of encystment at 100 uM after 7 days; assay type: functional; details: ATCC 50209, 168 h; summary of the method: as §1
Balamuthia mandrillaris [7] = experiment: Antimicrobial activity against Balamuthia mandrillaris ATCC 50209 infected in HBMEC assessed as inhibition of amoeba-induced cytopathogenicity at 100 uM after 24 hrs by LDH release assay; assay type: functional; details: ATCC 50209, 24 h; summary of the method: as §2
Balamuthia mandrillaris [8] = experiment: Antimicrobial activity against Balamuthia mandrillaris ATCC 50209 infected in HBMEC assessed as inhibition of encystment at 500 uM after 7 days; assay type: functional; details: ATCC 50209, 168 h; summary of the method: as §1
Balamuthia mandrillaris [9] = experiment: Antimicrobial activity against Balamuthia mandrillaris ATCC 50209 infected in HBMEC assessed as inhibition of amoeba-induced cytopathogenicity at 200 uM after 24 hrs by LDH release assay; assay type: functional; details: ATCC 50209, 24 h; summary of the method: as §2
Balamuthia mandrillaris [10] = experiment: Antimicrobial activity against Balamuthia mandrillaris ATCC 50209 infected in HBMEC assessed as inhibition of amoeba-induced cytopathogenicity at 10 uM after 24 hrs by LDH release assay; assay type: functional; details: ATCC 50209, 24 h; summary of the method: as §2
Balamuthia mandrillaris [11] = experiment: Antimicrobial activity against Balamuthia mandrillaris ATCC 50209 infected in HBMEC assessed as inhibition of encystment at 10 uM […]; assay type: functional; summary of the method: as §1
Balamuthia mandrillaris [12] = experiment: Antimicrobial activity against Balamuthia mandrillaris ATCC 50209 infected in HBMEC assessed as inhibition of encystment at 50 uM after 7 days; assay type: functional; details: ATCC 50209, 168 h; summary of the method: as §1
Balamuthia mandrillaris [13] = experiment: Antimicrobial activity against Balamuthia mandrillaris ATCC 50209 infected in HBMEC assessed as inhibition of amoeba-induced cytopathogenicity at 50 uM after 24 hrs by LDH release assay; assay type: functional; details: ATCC 50209, 24 h; summary of the method: as §2
[14] = Cytotoxicity against HBMEC assessed as LDH release at 10 ug/mL; details: human

Row | SMILES | inhibition at 5 µg/mL (Balamuthia mandrillaris [1]) [%] | inhibition at 5 µg/mL (Balamuthia mandrillaris [2]) [%] | inhibition at 10 µg/mL (Balamuthia mandrillaris [3]) [%] | inhibition at 10 µg/mL (Balamuthia mandrillaris [4]) [%] | inhibition at 100 µM (Balamuthia mandrillaris [6]) [%] | other results
1 | C[C@@H]1CC[C@H]2[C@@H](C)C(=O)O[C@@H]3O[C@@]4(C)CC[C@@H]1[C@]32OO4 [ARTEMISININ] | 37 | 34 | 45 | 52 |  | 
2 | CCC[C@@H]1C[C@@H](C(=O)N[C@@H]([C@H]2O[C@H](SC)[C@H](O)[C@@H](O)[C@H]2O)[C@H](C)Cl)N(C)C1 [CLINDAMYCIN] | 4 | 16 | 10 | 0 |  | 
3 | C[C@@H]1C[C@@H]([C@H](O)CC2CC(=O)NC(=O)C2)C(=O)[C@@H](C)C1 [CYCLOHEXIMIDE] |  |  |  |  | 94 | inhibition at 200 µM (Balamuthia mandrillaris [5]): 95%; inhibition at 100 µM (Balamuthia mandrillaris [7]): 44%; inhibition at 500 µM (Balamuthia mandrillaris [8]): 98.4%; inhibition at 200 µM (Balamuthia mandrillaris [9]): 0%
4 | C=C1[C@@H](C)[C@H]2[C@H](Cc3ccccc3)NC(=O)[C@]23[C@H](OC(C)=O)/C=C/[C@@](C)(O)C(=O)[C@@H](C)C/C=C/[C@H]3[C@@H]1O [CYTOCHALASIN D] |  |  |  |  | 76 | inhibition at 10 µM (Balamuthia mandrillaris [10]): 13%; inhibition at 10 µM (Balamuthia mandrillaris [11]): 42%; inhibition at 50 µM (Balamuthia mandrillaris [12]): 64%; inhibition at 50 µM (Balamuthia mandrillaris [13]): 42%
5 | Nc1nc(=O)[nH]cc1F [FLUCYTOSINE] | 43 | 20 | 61 | 56 |  | 
6 | CC(=O)N1CCN(c2ccc(OCC3COC(Cn4ccnc4)(c4ccc(Cl)cc4Cl)O3)cc2)CC1 (configuration not stated) [KETOCONAZOLE] | 0 | 14 | 88.5 | 0 |  | Activity [14]: < 5%
